# Measured values from ChEMBL document CHEMBL1128451, “Synthesis and anti-DNA viral activities in vitro of certain 2,4-disubstituted-7-(2-deoxy-2-fluoro-beta-D-arabinofuranosyl)pyrrolo[2,3-d d pyrimidine nucleosides” (J Med Chem, 1995).
# Columns and labels:
# [1] = Visual cytotoxicity of stationary MRC-5 cells, median toxic concentration is evaluated by anti HCMV plaque reduction assay performed in MRC-5 cells using the AD169 strain of HCMV; format: cell-based, MRC5; conditions: human, read-out: TC50 (the source's name)
# Procedure, shortened: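 Stationary uninfected MRC-5 cells scored visually for cytotoxicity from 0 (none at 20-fold magnification) to 4 (cell sheet nearly destroyed); median toxic concentration reported.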
# MRC5 [2] = assay: Anti HCMV (human cytomegalovirus) activity in MRC-5 cells infected with […] strain of HCMV (plaque reduction assay).; format: functional, cell-based
# Vero [3] = assay: Ability to inhibit the Cytopathic effect of HSV-1 in vero cells.; format: functional, cell-based; conditions: Chlorocebus sabaeus
# [4] = Anti viral activity against 2.2.15 cells (concentration required to reduce the log phase cell growth by 50%).; format: cell-based; conditions: human, 2.2.15 cells (HepG2-derived); read-out: TC50 (the source's name)
# Procedure, shortened: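 Growing 2.2.15/HepG2 cells at 1.7×10^4/well, subconfluent on collagen-coated plates, given compound dilutions in quadruplicate. Drug medium refreshed every second day. Proliferation read on days 0, 4, 8 and 12; TC50 is the concentration giving 50% inhibition of proliferation after 12 days' exposure. Mean of three or more experiments.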
# HepG2 = assay: Ability to inhibit the episomal HBV-DNA in 2.2.15 cells.; format: functional, cell-based; conditions: Homo sapiens
# Vero [5] = assay: Ability to inhibit the Cytopathic effect of HSV-2 in vero cells.; format: functional, cell-based; conditions: Chlorocebus sabaeus
# HFF [6] = assay: Plaque reduction and cytotoxicity performed in HFF cell line Hs 68; format: functional, cell-based; conditions: Homo sapiens
# [7] = Visual cytotoxicity of […], median toxic concentration is evaluated by plaque reduction assay performed in HFF Cell line Hs 68; format: cell-based; conditions: human
# MRC5 [8] = assay: Plaque reduction performed using the DHPG- resistant D16 strain of HCMV in MRC-5 cell line; format: functional, cell-based; conditions: Homo sapiens
# Procedure, shortened: (§1)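 Plaque reduction in MRC-5 cells, grown in MEM(E) with 10% FBS and passaged 1:2, infected with the DHPG-resistant D16 HCMV strain, a viral polymerase mutant. IC50 is the concentration reducing plaques by 50%, derived from a regression line of inhibition versus log concentration. Ganciclovir served as the positive control.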
# [9] = Anti viral activity against Vero cells (concentration required to reduce the log phase cell growth by 50%).; format: cell-based; conditions: chlorocebus sabaeus, read-out: TC50 (the source's name)
# Procedure, shortened: (§2)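 Log-phase Vero cells, 5000 cells per assay, exposed to compound for 4 days in quadruplicate. Growth measured by tetrazolium-based (CellTiter 96 aqueous) proliferation read-out; averaged data used to calculate TC50, the concentration reducing cell growth by 50%.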
# [10] = Anti viral activity against MRC-5 cells (concentration required to reduce the log phase cell growth by 50%).; format: cell-based, MRC5; conditions: human, read-out: TC50 (the source's name)
# Procedure, shortened: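 Growing MRC-5 cells; growth inhibition measured with the CellTiter 96 aqueous proliferation assay. TC50 is the concentration reducing log-phase cell growth by 50%.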
# [11] = Visual cytotoxicity of stationary MRC-5 cells, median toxic concentration is evaluated by plaque reduction assay performed in DHPG- resistant D16 strain of HCMV; format: cell-based, MRC5; conditions: human, read-out: TC50 (the source's name)
# Procedure, shortened: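 Uninfected stationary MRC-5 cells were scored by eye for cytotoxicity, from 0 (none visible at 20-fold magnification) to 4 (cell sheet nearly destroyed). The value is the median toxic concentration.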
# [12] = Visual cytotoxicity of stationary HFF Cell line Hs68, median toxic concentration is evaluated by anti HCMV plaque reduction assay performed in HFF Cell line Hs 68; format: cell-based; conditions: human, read-out: TC50 (the source's name)
# Procedure, shortened: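 Stationary uninfected HFF Hs68 cells scored visually for cytotoxicity from 0 (none at 20-fold magnification) to 4 (cell sheet nearly destroyed); median toxic concentration reported.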
# HFF [13] = assay: Anti HCMV(human cytomegalovirus) activity in MRC-5 cells infected with DHPG-resistant D16 strain of HCMV(plaque reduction assay).; format: functional, cell-based; procedure, shortened: as §1
# [14] = Visual cytotoxicity of […], median toxic concentration is evaluated by anti HCMV plaque reduction assay performed in HFF Cell line Hs 68; format: cell-based; conditions: human, read-out: TC50 (the source's name)
# [15] = Anti viral activity against vero cells (concentration required to reduce the log phase cell growth by 50%).; format: cell-based; conditions: chlorocebus sabaeus, read-out: TC50 (the source's name); procedure, shortened: as §2
# HFF [16] = assay: Anti HCMV(human cytomegalovirus) activity in HFF cell line Hs 68 infected with […] strain of HCMV(plaque reduction assay).; format: functional, cell-based
# Procedure, shortened: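 HCMV AD169 plaque reduction in diploid human foreskin fibroblast line Hs68, grown in MEM(E) with 10% FBS and passaged 1:2. IC50 is the concentration cutting plaque number by 50%, calculated by linear regression of inhibition against log drug concentration. Values are averages of three or more experiments. Ganciclovir was the positive control.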
SMILES,CC50 [1] [µg/mL],IC50 (MRC5 [2]) [µg/mL],GI50 [4] [µg/mL],IC50 (HepG2) [µg/mL],other results
Nc1ncc2ccn([C@@H]3O[C@H](CO)[C@@H](O)C3F)c2n1 (stereo partly specified),> 100,16,,,
Nc1nc(N)c2ccn(C3OC(CO)CC3F)c2n1 (stereo unspecified),> 100,> 100,149,> 30,IC50 (Vero [3]): > 100 µg/mL; IC50 (Vero [5]): > 100 µg/mL
Nc1nc(N)c2ccn([C@@H]3O[C@H](CO)[C@@H](O)[C@@H]3F)c2n1,> 100,3.7,630,0.7,IC50 (Vero [3]): 4.1 µg/mL; IC50 (HFF [6]): 3.4 µg/mL; CC50 [7]: > 1000 µg/mL; IC50 (Vero [5]): 6.3 µg/mL; IC50 (MRC5 [8]): 11 µg/mL; CC50 [9]: 53 µg/mL; GI50 [10]: 11.4 µg/mL; CC50 [11]: > 100 µg/mL
Nc1nc2c(ncn2COC(CO)CO)c(=O)[nH]1 [GANCICLOVIR],> 1000,3.2,,,CC50 [12]: > 1000 µg/mL; IC50 (HFF [13]): 52 µg/mL; CC50 [14]: > 1000 µg/mL; CC50 [15]: 270 µg/mL; GI50 [10]: > 500 µg/mL; IC50 (HFF [16]): 4.4 µg/mL
COc1nc(N)nc2c1ccn2[C@@H]1O[C@H](CO)[C@@H](O)[C@@H]1F,> 100,> 100,,,
Nc1nc(Cl)c2ccn([C@@H]3O[C@H](CO)[C@@H](O)[C@@H]3F)c2n1,32,> 100,,,
Nc1nc([SeH])c2ccn([C@@H]3O[C@H](CO)[C@@H](O)[C@@H]3F)c2n1,178,10,,,
NSc1nc(N)nc2c1ccn2[C@@H]1O[C@H](CO)[C@@H](O)[C@@H]1F,> 100,> 100,,,
Nc1nc2c(ccn2[C@@H]2O[C@H](CO)[C@@H](O)[C@@H]2F)c(=O)[nH]1,> 100,51,> 100,60,
Nc1ccn([C@H]2CC[C@@H](CO)O2)c(=O)n1 [ZALCITABINE],,,64,2.1,
Nc1ncc2c(n1)N([C@@H]1O[C@H](CO)[C@@H](O)[C@@H]1F)CC2,32,> 100,,,
NC1=NC(=S)C2C=CN([C@@H]3O[C@H](CO)[C@@H](O)[C@@H]3F)C2=N1 (stereo partly specified),> 50,> 50,,,
